From PMC8848307 (Journal of medicinal chemistry, 2019)
Like-named read-outs stand apart in the source and are kept apart here.

Assays:
STAT3 protein [1] = biological target: STAT3 protein (Mus musculus, UniProt P42227); assay: Pharmacodynamics in native mouse spleen tissue; type: in vivo; details: single intravenous dose, 25 mg/kg, CD-1 mice
Outline: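 Female CD-1 mice received a single intravenous dose of test compound or vehicle (10% PEG400 + 90% PBS). Mice were euthanized at set time points and spleens harvested. Native spleen lysates were immunoblotted for STAT3.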

Molm-16 cell line = assay: Cell growth assay; type: cell-based; details: for activity in inhibition of cell growth: Molm-16
STAT3 protein [2] = biological target: T1, STAT3 protein (Homo sapiens, UniProt P40763); assay: Western blotting of STAT3 degradation in Molm-16 cells; type: cell-based; details: for degradation of total STAT3 and pSTAT3^Y705 proteins: Molm-16, concentrations up to 10 μM
[3] = tested on: STAT1, STAT2, STAT4, STAT5A/B, and STAT6 proteins; assay: Western blotting analysis of other STAT proteins in Molm-16 and SU-DHL-1 cells; type: cell-based; details: for effect on the levels of any STAT protein: 10 μM, Molm-16 4 h, SU-DHL-1 18 h
Outline: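 Molm-16 cells were treated for 4 h and SU-DHL-1 cells for 18 h, with test compound at 0.01–10 μM and control compounds at 10 μM. Cells were lysed and run on SDS–PAGE, then transferred to PVDF and blocked 1 h in 5% blocker in TBST. Blots were probed with primary then secondary antibodies against STAT family members and developed by chemiluminescence.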

Molm-16 xenograft tumor [4] = assay: Antitumor efficacy in the Molm-16 xenograft model; type: in vivo, SCID mice
Outline: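 Molm-16 cells (3 × 10^6) injected subcutaneously in 5 mg/mL Matrigel into CB.17 SCID mice. At an average tumor volume of 150 mm3, mice were randomized and dosed intravenously at 25 or 50 mg/kg three times weekly, or at 50 mg/kg once weekly, for 3 weeks. Vehicle was 10% PEG400 + 90% PBS. Tumors and body weight were measured 2–3 times weekly, with volume = (length × width2)/2.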

STAT3 protein [5] = biological target: T1, STAT3 protein; assay: Pharmacodynamics in Molm-16 xenograft tumor tissue; type: in vivo, SCID mice
Outline: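 Molm-16 subcutaneous xenografts were grown in CB.17 SCID mice (3 × 10^6 cells in 5 mg/mL Matrigel). Mice received a single intravenous dose of test compound or vehicle (10% PEG400 + 90% PBS). Animals were euthanized at set time points, including 1 h and 72 h. Tumor lysates were immunoblotted for total STAT3 and pSTAT3Y705.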

other STAT proteins = details: cited from earlier work
Molm-16 xenograft tumor [6] = details: 100 mg/kg weekly dosing; cited from earlier work
SU-DHL-1 cell line = assay: Cell growth assay; type: cell-based; details: SU-DHL-1, up to 10 μM
STAT3 protein [7] = biological target: T1, STAT3 protein; assay: Western blotting of STAT3 degradation in SU-DHL-1 cells; type: cell-based; details: SU-DHL-1, concentrations up to 10 μM
[8] = 25 or 50 mg/kg three times per week

STAT3 protein (Mus musculus, UniProt P42227), sequence (P42227 whole entry): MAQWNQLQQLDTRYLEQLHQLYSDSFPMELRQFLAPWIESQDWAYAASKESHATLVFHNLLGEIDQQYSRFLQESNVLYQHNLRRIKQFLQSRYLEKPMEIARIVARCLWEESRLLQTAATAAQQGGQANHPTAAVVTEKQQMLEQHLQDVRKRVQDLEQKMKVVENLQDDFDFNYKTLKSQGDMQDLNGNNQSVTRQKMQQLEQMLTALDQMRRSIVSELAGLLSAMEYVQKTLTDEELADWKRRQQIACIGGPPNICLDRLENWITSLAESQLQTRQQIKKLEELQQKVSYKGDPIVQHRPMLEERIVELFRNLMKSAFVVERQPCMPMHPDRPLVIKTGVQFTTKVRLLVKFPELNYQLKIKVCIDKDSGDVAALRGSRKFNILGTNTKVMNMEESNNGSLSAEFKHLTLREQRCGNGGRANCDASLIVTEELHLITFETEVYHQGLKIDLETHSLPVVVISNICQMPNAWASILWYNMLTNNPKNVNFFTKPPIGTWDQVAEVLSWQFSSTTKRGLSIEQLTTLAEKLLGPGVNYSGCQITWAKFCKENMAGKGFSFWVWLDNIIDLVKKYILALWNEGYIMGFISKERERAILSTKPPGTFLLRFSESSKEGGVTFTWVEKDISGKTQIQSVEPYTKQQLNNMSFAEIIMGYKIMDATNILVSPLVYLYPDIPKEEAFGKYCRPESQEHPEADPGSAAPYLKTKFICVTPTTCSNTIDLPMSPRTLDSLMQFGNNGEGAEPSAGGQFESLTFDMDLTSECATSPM
T1 sequence (P40763 whole entry): as the sequence (P42227 whole entry) above, with D760E counted along it

Compound	persistence of STAT3 reduction in spleen (STAT3 protein [1])	reducing STAT3 protein in native mouse spleen tissue (STAT3 protein [1])	activity in inhibition of cell growth (Molm-16 cell line)	degradation of total STAT3 and pSTAT3^Y705 proteins (STAT3 protein [2])	effect on the levels of any STAT protein [3]	effect on cell viability (SU-DHL-1 cell line)	effect on the levels of STAT3 and pSTAT3^Y705 (STAT3 protein [7])	further results
NC(=O)CC[C@H](NC(=O)[C@@H]1CC[C@@H]2CCN(C(=O)NCCCCC#Cc3cccc4c3CN(C3CCC(=O)NC3=O)C4=O)C[C@H](NC(=O)c3cc4cc(C(F)(F)P(=O)(O)O)ccc4[nH]3)C(=O)N21)C(=O)NC(c1ccccc1)c1ccccc1 (stereo partly drawn) [Compound 19, ((2-(((5S,8S,10aR)-8-(((S)-5-Amino-1-(benzhydrylamino)-1,5-dioxopentan-2-yl)carbamoyl)-3-((6-(2-(2,6-dioxopiperidin-3-yl)-1-oxoisoindolin-4-yl)hex-5-yn-1-yl)carbamoyl)-6-oxodecahydropyrrolo[1,2-a][1,5]diazocin-5-yl)carbamoyl)-1H-indol-5-yl)difluoromethyl)phosphonic Acid]	more than 48 h	very effective						
NC(=O)CC[C@H](NC(=O)[C@@H]1CC[C@@H]2CCN(C(=O)CCCCCC#Cc3cccc4c3CN(C3CCC(=O)NC3=O)C4=O)C[C@H](NC(=O)c3cc4cc(OP(=O)(O)O)ccc4[nH]3)C(=O)N21)C(=O)NC(c1ccccc1)c1ccccc1 (stereo partly drawn) [Compound 32, 2-(((5S,8S,10aR)-8-(((S)-5-Amino-1-(benzhydrylamino)-1,5-dioxopentan-2-yl)carbamoyl)-3-(8-(2-(2,6-dioxopiperidin-3-yl)-1-oxoisoindolin-4-yl)oct-7-ynoyl)-6-oxodecahydropyrrolo-[1,2-a][1,5]diazocin-5-yl)carbamoyl)-1H-indol-5-yl Dihydrogen Phosphate]			very weak activity	fail to degrade				
NC(=O)CC[C@H](NC(=O)[C@@H]1CC[C@@H]2CCN(C(=O)CCCCCC#Cc3cccc4c3CN(C3CCC(=O)NC3=O)C4=O)C[C@H](NC(=O)c3cc4cc(CP(=O)(O)O)ccc4[nH]3)C(=O)N21)C(=O)NC(c1ccccc1)c1ccccc1 (stereo partly drawn) [Compound 33, ((2-(((5S,8S,10aR)-8-(((S)-5-Amino-1-(benzhydrylamino)-1,5-dioxopentan-2-yl)carbamoyl)-3-(8-(2-(2,6-dioxopiperidin-3-yl)-1-oxoisoindolin-4-yl)oct-7-ynoyl)-6-oxodecahydropyrrolo-[1,2-a][1,5]diazocin-5-yl)carbamoyl)-1H-indol-5-yl)methyl)-phosphonic Acid]			very weak activity	fail to degrade				
NC(=O)CC[C@H](NC(=O)[C@@H]1CC[C@@H]2CCN(C(=O)CCCCCC#Cc3cccc4c3CN(C3CCC(=O)NC3=O)C4=O)C[C@H](NC(=O)c3cc4cc(C(F)(F)P(=O)(O)O)ccc4[nH]3)C(=O)N21)C(=O)NC(c1ccccc1)c1ccccc1 (stereo partly drawn) [SD-36, ((2-(((5S,8S,10aR)-8-(((S)-5-Amino-1-(benzhydrylamino)-1,5-dioxopentan-2-yl)carbamoyl)-3-(8-(2-(2,6-dioxopiperidin-3-yl)-1-oxoisoindolin-4-yl)oct-7-ynoyl)-6-oxodecahydropyrrolo-[1,2-a][1,5]diazocin-5-yl)carbamoyl)-1H-indol-5-yl)-difluoromethyl)phosphonic Acid]	more than 48 h	very effective						selectivity for degradation of STAT3 over other STAT members ([3]; Molm-16 and SU-DHL-1 cell lines): > 100 fold; effect on STAT1, STAT2, STAT4, STAT5A/B, and STAT6 proteins ([3]; Molm-16 and SU-DHL-1 cell lines, up to 10 μM): little or no effect; tumor response (Molm-16 xenograft tumor [4]; 50 mg/kg once weekly for 3 weeks): very effective in inhibition of tumor growth; duration of dosing after which complete tumor regression was achieved (Molm-16 xenograft tumor [4]; [8]): 2 weeks; persistence of complete tumor regression after termination of the treatment (Molm-16 xenograft tumor [4]; [8]): more than 2 weeks; tumor response (Molm-16 xenograft tumor [4]; 25 or 50 mg/kg three times per week for 3 weeks intravenously): complete tumor regression; weight loss or other signs of toxicity (Molm-16 xenograft tumor [4]; efficacy experiment, Molm-16 xenograft mice): no weight loss or other signs of toxicity; persistence of STAT3 elimination in tumor tissue (STAT3 protein [5]; single dose): > 3 days; reduction of total STAT3 and pSTAT3^Y705 proteins in xenograft tumor tissue (STAT3 protein [5]; single dose 50 mg/kg, after 1 h): > 95%; affinity to other STAT proteins tested (other STAT proteins): much weaker affinity; concentration very effective in reducing the level of STAT3 protein (STAT3 protein [2]; Western blot, Molm-16 and SU-DHL-1 cells): ≥ 0.1 µM; tumor response (Molm-16 xenograft tumor [6]): complete tumor regression
CN1C(=O)CCC(N2Cc3c(C#CCCCCCC(=O)N4CC[C@H]5CC[C@@H](C(=O)N[C@@H](CCC(N)=O)C(=O)NC(c6ccccc6)c6ccccc6)N5C(=O)[C@@H](NC(=O)c5cc6cc(C(F)(F)P(=O)(O)O)ccc6[nH]5)C4)cccc3C2=O)C1=O (stereo partly drawn) [SD-36Me, ((2-(((5S,8S,10aR)-8-(((S)-5-Amino-1-(benzhydrylamino)-1,5-dioxopentan-2-yl)carbamoyl)-3-(8-(2-(1-methyl-2,6-dioxopi-peridin-3-yl)-1-oxoisoindolin-4-yl)oct-7-ynoyl)-6-oxodecahydropyrrolo[1,2-a][1,5]diazocin-5-yl)carbamoyl)-1H-indol-5-yl)difluoromethyl)phosphonic Acid]				completely ineffective	no effect	no effect	no effect	times less potent than SD-36 in cell growth inhibition (Molm-16 cell line; Molm-16, ratio of IC50): 400 times
CC(=O)N1CC[C@H]2CC[C@@H](C(=O)N[C@@H](CCC(N)=O)C(=O)NC(c3ccccc3)c3ccccc3)N2C(=O)[C@@H](NC(=O)c2cc3cc(C(F)(F)P(=O)(O)O)ccc3[nH]2)C1 [SI-109, ((2-(((5S,8S,10aR)-3-Acetyl-8-(((S)-5-amino-1-(benzhydrylamino)-1,5-dioxopentan-2-yl)carbamoyl)-6-oxodecahydropyrrolo[1,2-a][1,5]diazocin-5-yl)carbamoyl)-1H-indol-5-yl)difluoromethyl)phosphonic Acid]					no effect	no effect	no effect	effect on the level of total STAT3 protein (STAT3 protein [2]; Molm-16, 4 h, concentrations up to 1 μM): no effect; effect on the level of pSTAT3^Y705 protein (STAT3 protein [2]; Molm-16, 4 h, up to / at 1 μM): only modestly decreases
